Rows were chosen to be rich in hits. Some 2.1% of all compounds tested hit in one or more screens of this group.
C2C12 statin = protects C2C12 myotubes from simvastatin toxicity; ATP luminescence, 48 h; scaled: DMSO 0, geranylgeraniol control 100; rescue of ATP level, % at 7.49 µM; 330,000 compounds, 0.78% hits;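 active means mean ATP rescue above about 67%, or every replicate alone reaching that limit, limit read from the data, passing the limit was not always enough; inconclusive means no clear call, values can overlap the other calls; inactive means mean under the limit and some replicate under it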;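 further: myotubes were challenged with 10 µM simvastatin during compound exposure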
Xi reactivation = activators of X-chromosome reactivation in mouse fibroblasts. 360,000 compounds, 0.055% hits. activation, % at 7.58 µM. XiGFP mouse fibroblasts, % GFP-positive cells imaging, 3 d; cells co-treated with 5-aza-dC sensitizer; scaled so ellipticine positive control = 100%;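 active means mean normalized replicate activation at least 10% and every replicate at or above 10%; inconclusive means only one of the two criteria met; inactive means mean below 10% and not all replicates reach 10%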
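assay system = SV40-immortalized XiGFP fibroblast cells, line 68-5-11 | buffer or medium = DMEM plus 5-aza-dC sensitizer | doses = single-point pinned compound dosing | times = 3-day compound exposure, then 15 min fixation at room temperature | benchmarks = positive control ellipticine, 6 µM final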
DENV2 CPE rescue = DENV2-induced cell death inhibition | DENV2-infected cells, cytopathic effect rescue, plate reader | CPE inhibition, % at 9.99 µM | 350,000 compounds, 1.7% hits | AID 651640; in the data active means CPE inhibition above about 20%, passing the limit was not always enough; inconclusive means no clear call, values can overlap the other calls; tested in BHK-21 cells
Cneo AK release = causes C. neoformans cell lysis. adenylate kinase release luminescence, 4 h; normalised: neutral wells 0, clomiphene wells 100. lysis activity, % at 15 µM. 360,000 compounds, 0.2% hits. AID 651654;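 active means mean lysis activity across replicates of at least 80%, whatever share of replicates individually reach that level; inactive means mean lysis activity below 80%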
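Material: C. neoformans cells; Schedule: 4 h static compound exposure, 37 °C, read 1 h post-reagent; Measured by: adenylate kinase release luminescence; Read-out: signal increase indicating cell lysis; Controls: Clomiphene as positive lysis control.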
Each line names hits and unclear results; the compound was inactive in the other large screens; ! = repeats disagree.

CN(Cc1ccccc1)N=Nc1nc[nH]c1C(N)=O	DENV2 CPE rescue 77.4
CCC(=O)Nc1ccc2c(c1)OC[C@H](C)N(C(C)=O)C[C@@H](C)[C@H](OC)CN(C)C2=O	none (no result: C2C12 statin, Cneo AK release)
O=C(C[C@@H]1C=C[C@@H](NC(=O)c2ccncc2)[C@H](CO)O1)NCCc1ccncc1	none
O=C(C[C@@H]1CC[C@@H]2[C@H](COC[C@H](O)CN2Cc2ccccc2F)O1)N1CCc2ccccc2C1	none
COc1cc(OC)c2c(c1)OC(c1ccc(OC)c(OC)c1)C(O)C2=O (stereo unspecified)	DENV2 CPE rescue 32.3
O=C(Nc1ccc(F)c(Cl)c1)C1CCCN(c2cnccn2)C1 (stereo unspecified)	C2C12 statin 110
C[C@H](CO)N1C[C@H](C)[C@@H](CN(C)C(=O)Nc2cccc3ccccc23)Oc2ccc(N(C)C)cc2C1=O	DENV2 CPE rescue 34
Nc1ccc2cc3[nH]c4cc(N)ccc4c3nc2c1	Xi reactivation 63 (no result: Cneo AK release)
Nc1nc(NCc2c(F)cccc2Cl)nn1-c1ccccc1	C2C12 statin 101 (no result: Xi reactivation, DENV2 CPE rescue)
C[C@@H]1CCCCO[C@H](CN(C)CC2CCCCC2)[C@@H](C)CN([C@H](C)CO)C(=O)c2cc(NC(=O)CCCCCC(=O)Nc3ccccc3N)ccc2O1	none (no result: C2C12 statin, DENV2 CPE rescue, Cneo AK release)
COc1ccc(S(N)(=O)=O)cc1C(=O)NCCCN1CCN(c2cccc(Cl)c2)CC1	none (no result: Xi reactivation, DENV2 CPE rescue)
O=C(Cn1cccc1C(=O)c1ccccc1)NCc1ccc(Cl)cc1	none (no result: C2C12 statin, Cneo AK release)
C[C@@H]1CCCCO[C@@H](CN(C)S(=O)(=O)c2cn(C)cn2)[C@H](C)CN([C@H](C)CO)C(=O)c2cc(NC(=O)Cc3ccccc3)ccc2O1	none (no result: C2C12 statin)
C[C@H](CO)N1C[C@H](C)[C@@H](CN(C)C(=O)Nc2cccc3ccccc23)Oc2ccc(NC(=O)Cc3cn(C)c4ccccc34)cc2CC1=O	none
CCCNC(=O)N1CC2(CN(S(=O)(=O)c3cccc(OC)c3)C2)c2c(n(C)c3cc(OC)ccc23)[C@@H]1CO	none (no result: C2C12 statin, DENV2 CPE rescue, Cneo AK release)
CC=Cc1ccc2n(c1=O)C[C@H]1[C@H](CO)[C@@H](C(=O)NC3Cc4ccccc4C3)[C@@H]2N1C(C)=O (mixture of isomers)	none
CN1c2ccc(-c3ccc(F)cc3)cc2[C@H]2[C@H](CCN2S(=O)(=O)c2cccc(F)c2)[C@H]1CO	Cneo AK release 104
CCCCn1nnnc1C1(C)CCC(=O)N1CCOc1ccccc1 (stereo unspecified)	DENV2 CPE rescue 66 (no result: C2C12 statin, Cneo AK release)
O=C1O[C@H](c2ccccc2)[C@H](c2ccccc2)N2[C@H]1[C@@H](C(=O)Nc1nc3ccccc3s1)[C@]1(C(=O)Nc3ccc(C#CCCO)cc31)[C@H]2c1ccc(OCCO)cc1	none (no result: C2C12 statin, Xi reactivation)
O=C(C[C@@H]1CC[C@@H]2[C@H](COC[C@H](O)CN2CC2CCOCC2)O1)N1CCOCC1	DENV2 CPE rescue 102.4
CCCc1cn([C@H]2C[C@@H]3O[C@H](CO)CC[C@@H]3O[C@@H]2CCc2ccc(-c3ccccc3C#N)cc2)nn1	DENV2 CPE rescue 27.9 (no result: C2C12 statin, Xi reactivation, Cneo AK release)
C[C@H](CO)N1C[C@H](C)[C@H](CN(C)C(=O)NC2CCCCC2)Oc2ccc(NS(=O)(=O)c3ccc(F)cc3)cc2C1=O	none
Cc1cc(C)cc(N2CN=C3SCC(=O)N3C2)c1	none (no result: C2C12 statin, Xi reactivation, DENV2 CPE rescue)
C[C@H]1CN([C@@H](C)CO)C(=O)c2cc(C#CCN(C)C)cnc2O[C@@H]1CN(C)C(=O)Nc1cccc(F)c1	Cneo AK release 113
CSc1nc(N2CCOCC2)c2c3c(sc2n1)CCC3	C2C12 statin 97.6 (no result: Xi reactivation, DENV2 CPE rescue)
CCCNC(=O)N[C@@H]1CC[C@H](CC(=O)N2CCN(C)CC2)O[C@@H]1CO	none
Cc1nc(N2CCN(C)CC2)c2c3c(sc2n1)CCCC3	none
CCOC(=O)C1=CN(Cc2ccco2)S(=O)(=O)NC1c1cccc(OC)c1 (stereo unspecified)	none
C[C@H](O)C#Cc1ccc2c(c1)O[C@H](CN(C)C(=O)C1CCCCC1)[C@H](C)CN([C@@H](C)CO)S2(=O)=O	Cneo AK release 93.8
COCC(=O)N1CC(=O)N2[C@@H](CO)[C@@H](c3ccc(Br)cc3)[C@@H]2C1	DENV2 CPE rescue 29 (no result: C2C12 statin, Cneo AK release)
CCCc1cn([C@H]2C[C@@H]3O[C@H](CO)CC[C@@H]3O[C@@H]2CCc2ccc(-c3ccc(OC)cc3)cc2)nn1	none (no result: C2C12 statin, Xi reactivation, Cneo AK release)
C[C@H]1CN([C@@H](C)CO)C(=O)c2cc(N(C)C)ccc2O[C@@H]1CN(C)C(=O)Nc1cccc2ccccc12	none
COC(=O)C1=C(C)NC(=O)CC1c1cc(Br)ccc1F (stereo unspecified)	C2C12 statin 111.2 (no result: Xi reactivation, DENV2 CPE rescue)
C[C@H]1CN([C@@H](C)CO)C(=O)c2cccc(N(C)C)c2O[C@@H]1CN(C)C(=O)Nc1ccc2c(c1)OCO2	none
COc1ccc(CN2C(=O)CCC2(C)c2nnnn2C2CCCCC2)cc1 (stereo unspecified)	none (no result: C2C12 statin, Cneo AK release)
O=C(c1ccccc1)N1CC(=O)N2[C@H](CO)[C@@H](c3ccc(C#Cc4ccccc4)cc3)[C@@H]2C1	DENV2 CPE rescue 21 (no result: C2C12 statin, Cneo AK release)
C[C@@H]1CN([C@@H](C)CO)C(=O)c2cccc(NS(=O)(=O)c3cccs3)c2O[C@@H]1CN(C)C(=O)Nc1cccc2ccccc12	DENV2 CPE rescue 43
COc1ccc2c3c([nH]c2c1)[C@@H](CO)N(Cc1ccc(F)cc1)CC31CN(C(=O)NC(C)C)C1	DENV2 CPE rescue 93.3 (no result: C2C12 statin, Cneo AK release)
O=C(C1CCC1)N1CC2(C1)[C@@H](c1ccccc1)[C@@H](CO)N2C(=O)c1cccnc1	none (no result: C2C12 statin, Cneo AK release)
Oc1c(N=Nc2nn[nH]n2)ccc2ccccc12	DENV2 CPE rescue 69 (no result: C2C12 statin, Cneo AK release)
COCC#Cc1ccc2c(c1)O[C@@H](CN(C)Cc1ccccc1)[C@H](C)CN([C@H](C)CO)S2(=O)=O	DENV2 CPE rescue 23
C[C@@H]1CN([C@H](C)CO)S(=O)(=O)c2ccc(C#CC(C)(C)O)cc2O[C@H]1CN(C)C(=O)C1CCCCC1	none
O=S(=O)(NCc1csc(-c2cccs2)n1)c1cccc(C(F)(F)F)c1	C2C12 statin 131
C[C@H]1CN=C(Nc2ccccc2)N1CCC1CCCCC1	none
NS(=O)(=O)c1ccc(CNC(=O)C2CCCN2C(=O)c2cccs2)cc1 (stereo unspecified)	none (no result: C2C12 statin, Cneo AK release)
CCNC(=O)C[C@@H]1CC[C@H]2[C@@H](COC[C@@H](O)CN2S(=O)(=O)c2ccccc2F)O1	DENV2 CPE rescue 23, Cneo AK release 95
Cc1noc(C)c1NC(=O)N(C)C[C@H]1Oc2ccc(NC(=O)NC3CCCCC3)cc2C(=O)N([C@@H](C)CO)C[C@H]1C	DENV2 CPE rescue inconclusive
C[C@@H]1CN([C@@H](C)CO)C(=O)Cc2cc(NS(=O)(=O)c3ccc(F)cc3)ccc2O[C@@H]1CN(C)Cc1ccc2c(c1)OCO2	none
O=C(C[C@@H]1C=C[C@@H](NC(=O)C2CCC2)[C@H](CO)O1)NC1CCC1	Cneo AK release 95.8

Compound activity deposited in PubChem by Broad Institute.
